Data: ChEMBL document CHEMBL1147739, “Identification of the key residue of calcitonin gene related peptide (CGRP) 27-37 to obtain antagonists with picomolar affinity at the CGRP receptor” (J Med Chem, 2006)
*1 amine or outer side, *2 acyl side, *3 side chain or, on linkers, in order; H or OH if unused. Where a SMILES comes first, the peptide text is derived from it. [ ]: non-standard residue; d: D form. X2 = COC(=O)[C@@H]1[C@@H](N[*:1])[C@H]1C(=O)[*:2]; X1 = COC(=O)[C@H]1[C@H](N[*:1])[C@@H]1C(=O)[*:2]

Key:
[1] = biological target: T1, Calcitonin-gene-related peptide receptor, CALCRL/RAMP1 (Homo sapiens, UniProt O60894+Q16602); test: Displacement of [3H-propionyl-K24] from halphaCGRP expressed in human neuroblastoma SK-N-MC cells; assay type: cell-based
T1 sequence (O60894 whole entry): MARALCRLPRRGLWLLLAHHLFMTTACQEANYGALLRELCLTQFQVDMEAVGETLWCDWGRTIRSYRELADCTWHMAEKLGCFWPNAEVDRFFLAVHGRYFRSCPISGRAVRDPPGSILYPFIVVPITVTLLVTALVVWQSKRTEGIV
T1 sequence (Q16602 whole entry): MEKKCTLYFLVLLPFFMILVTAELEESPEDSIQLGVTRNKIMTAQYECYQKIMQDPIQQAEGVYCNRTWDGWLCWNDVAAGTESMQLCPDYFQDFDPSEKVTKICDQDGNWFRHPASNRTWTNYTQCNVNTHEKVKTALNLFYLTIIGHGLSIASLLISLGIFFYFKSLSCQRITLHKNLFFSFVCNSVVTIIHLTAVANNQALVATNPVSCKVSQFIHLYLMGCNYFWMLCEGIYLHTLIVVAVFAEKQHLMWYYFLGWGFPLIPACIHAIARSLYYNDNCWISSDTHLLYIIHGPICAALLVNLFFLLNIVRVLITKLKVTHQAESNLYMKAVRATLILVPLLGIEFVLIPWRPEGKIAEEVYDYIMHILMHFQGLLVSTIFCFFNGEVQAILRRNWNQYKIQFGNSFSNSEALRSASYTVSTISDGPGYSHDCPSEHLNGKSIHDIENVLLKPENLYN
In short: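 Whole SK-N-MC cells, 3 million/mL in Tris pH 7.4 buffer with NaCl, MgCl2, Pefabloc and 1% BSA. Incubated 90 min at room temperature with 1 nM [3H-propionyl-K24]-hRCGRP 8-37 and competitor (10-5-10-14 M). Separated by centrifugation with a cold wash, then β-counted. IC50 by nonlinear regression, converted to Ki by Cheng-Prusoff with tracer KD. Three experiments in triplicate.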

[2] = biological target: T1, Calcitonin-gene-related peptide receptor, CALCRL/RAMP1; test: Antagonist activity on halphaCGRP-induced cAMP accumulation at human neuroblastoma SK-N-MC cells; assay type: functional, cell-based; conditions: read-out: pA2 (converted)
In short: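 SK-N-MC cells detached with PBS-EDTA, washed in HEPES/glucose Hank's, ~2 million cells/mL in buffer with 1 mM IBMX and 1% BSA. Preincubated 15 min at 37 °C, then 15 min with hRCGRP (10-5-10-12 M) alone or with fixed antagonist (10 or 100 nM). cAMP extracted with HCl, AlphaScreen read-out. Agonist EC50 shifts gave concentration ratios, and apparent pA2 = log((CR-1)/[B]). Three experiments in triplicate.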

[3] = biological target: T1, Calcitonin-gene-related peptide receptor, CALCRL/RAMP1; test: Displacement of [125I-Tyr10] from halphaCGRP expressed in human neuroblastoma SK-N-MC cells; assay type: cell-based

Row | Molecule | Ki [1] | Kb [2] | Ki [3]
1 | CC(C)[C@H](NC(=O)[C@H](CC(=O)O)NC(=O)[C@@H](NC(=O)[C@@H]1CCCCN1C(=O)[C@@H](NC(=O)[C@@H](N)Cc1ccccc1)C(C)C)[C@@H](C)O)C(=O)NCC(=O)N1CCC[C@H]1C(=O)N[C@@H](Cc1ccccc1)C(=O)N[C@@H](C)C(=O)N[C@@H](Cc1ccccc1)C(=O)O | > 10000 nM |  | 
2 | COC(=O)[C@@H]1[C@@H](NC(=O)[C@@H](NC(=O)[C@@H](N)Cc2ccccc2)C(C)C)[C@H]1C(=O)N[C@H](C(=O)N[C@@H](CC(=O)O)C(=O)N[C@H](C(=O)NCC(=O)N1CCC[C@H]1C(=O)N[C@@H](Cc1ccccc1)C(=O)N[C@@H](C)C(=O)N[C@@H](Cc1ccccc1)C(=O)O)C(C)C)[C@@H](C)O | > 10000 nM |  | 
3 | COC(=O)[C@H]1[C@H](NC(=O)[C@@H](NC(=O)[C@@H](N)Cc2ccccc2)C(C)C)[C@@H]1C(=O)N[C@H](C(=O)N[C@@H](CC(=O)O)C(=O)N[C@H](C(=O)NCC(=O)N1CCC[C@H]1C(=O)N[C@@H](Cc1ccccc1)C(=O)N[C@@H](C)C(=O)N[C@@H](Cc1ccccc1)C(=O)O)C(C)C)[C@@H](C)O | 0.7 nM |  | 
4 | COC(=O)[C@H]1[C@H](NC(=O)CNC(=O)[C@@H](NC(=O)[C@H](CC(=O)O)NC(=O)[C@@H](NC(=O)[C@@H]2CCCN2C(=O)[C@@H](NC(=O)[C@@H](N)Cc2ccccc2)C(C)C)[C@@H](C)O)C(C)C)[C@@H]1C(=O)N[C@@H](Cc1ccccc1)C(=O)N[C@@H](C)C(=O)N[C@@H](Cc1ccccc1)C(=O)O (H-FVPTDVG[X1]FAF-OH) | > 10000 nM |  | 
5 | COC(=O)[C@@H]1[C@@H](NC(=O)CNC(=O)[C@@H](NC(=O)[C@H](CC(=O)O)NC(=O)[C@@H](NC(=O)[C@@H]2CCCN2C(=O)[C@@H](NC(=O)[C@@H](N)Cc2ccccc2)C(C)C)[C@@H](C)O)C(C)C)[C@H]1C(=O)N[C@@H](Cc1ccccc1)C(=O)N[C@@H](C)C(=O)N[C@@H](Cc1ccccc1)C(=O)O (H-FVPTDVG[X2]FAF-OH) | > 10000 nM |  | 
6 | COC(=O)[C@H]1[C@H](NC(=O)CNC(=O)[C@@H](NC(=O)[C@H](CC(N)=O)NC(=O)[C@@H](NC(=O)[C@@H]2CCCN2C(=O)[C@@H](NC(=O)[C@@H](N)Cc2ccccc2)C(C)C)[C@@H](C)O)C(C)C)[C@@H]1C(=O)N[C@@H](Cc1ccccc1)C(=O)N[C@@H](C)C(=O)N[C@@H](Cc1ccccc1)C(=O)O (H-FVPTNVG[X1]FAF-OH) | > 10000 nM |  | 
7 | COC(=O)[C@@H]1[C@@H](NC(=O)CNC(=O)[C@@H](NC(=O)[C@H](CC(N)=O)NC(=O)[C@@H](NC(=O)[C@@H]2CCCN2C(=O)[C@@H](NC(=O)[C@@H](N)Cc2ccccc2)C(C)C)[C@@H](C)O)C(C)C)[C@H]1C(=O)N[C@@H](Cc1ccccc1)C(=O)N[C@@H](C)C(=O)N[C@@H](Cc1ccccc1)C(=O)O (H-FVPTNVG[X2]FAF-OH) | > 10000 nM |  | 
8 | H-FVATDVGPFAF-OH | 8.4 nM | 25.1 nM | 
9 | H-FVPTDVGAFAF-OH | 13.6 nM |  | 76.8 nM

Molecules with a lower Ki [1], results first:

Row | Ki [1] | Kb [2] | Ki [3] | Molecule
10 | 0.02 nM | 6.31 nM |  | CC(C)[C@H](NC(=O)[C@H](CC(=O)O)NC(=O)[C@@H](NC(=O)[C@@H]1Cc2ccccc2CN1C(=O)[C@@H](NC(=O)[C@@H](N)Cc1ccccc1)C(C)C)[C@@H](C)O)C(=O)NCC(=O)N1CCC[C@H]1C(=O)N[C@@H](Cc1ccccc1)C(=O)N[C@@H](C)C(=O)N[C@@H](Cc1ccccc1)C(=O)O
11 | 0.006 nM | 31.6 nM |  | CC(C)[C@H](NC(=O)[C@H](CC(=O)O)NC(=O)[C@@H](NC(=O)[C@@H]1C[C@@H](O)CN1C(=O)[C@@H](NC(=O)[C@@H](N)Cc1ccccc1)C(C)C)[C@@H](C)O)C(=O)NCC(=O)N1CCC[C@H]1C(=O)N[C@@H](Cc1ccccc1)C(=O)N[C@@H](C)C(=O)N[C@@H](Cc1ccccc1)C(=O)O
12 | 0.02 nM |  | 14 nM | CC(C)[C@H](NC(=O)[C@H](CC(=O)O)NC(=O)[C@@H](NC(=O)[C@@H]1CCCN1C(=O)[C@@H](NC(=O)[C@@H](N)Cc1ccccc1)C(C)C)[C@@H](C)O)C(=O)NCC(=O)N1CCC[C@H]1C(=O)N[C@@H](Cc1ccccc1)C(=O)N[C@@H](C)C(=O)N[C@@H](Cc1ccccc1)C(=O)O
13 | 0.002 nM | 10 nM |  | CC(C)[C@H](NC(=O)[C@H](CC(=O)O)NC(=O)[C@@H](NC(=O)C(C)(C)NC(=O)[C@@H](NC(=O)[C@@H](N)Cc1ccccc1)C(C)C)[C@@H](C)O)C(=O)NCC(=O)N1CCC[C@H]1C(=O)N[C@@H](Cc1ccccc1)C(=O)N[C@@H](C)C(=O)N[C@@H](Cc1ccccc1)C(=O)O
